The source made the active and inactive calls. The calls are words filed in the database; no cut-off is given here.
Legend:
[1] = test system: Mus musculus; experiment: ED6 (natriuretic potency) is the oral dose(mg/kg) required to produce an excretion of 6 milliequivalents of Na+per kilogram during 0-4 hr in male mice (Highest dose tested was 50 mg/kg); assay type: functional
Method in brief: (§1)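 Male mice, 16-30 g, fed ad libitum beforehand. Compound in 0.2% hydroxypropylmethylcellulose given po at 10 mL/kg, then 0.9% saline po at 3% of body weight. Five mice pooled per metabolism cage, four cages per dose. Combined urine collected 0-4 h and assayed for Na+, K+, Cl-, uric acid as mequiv/kg per cage. ED6 from regression of Na+ against log dose.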

[2] = test system: Rattus norvegicus; experiment: ED2(natriuretic potency) is the oral dose(mg/kg) required to produce an excretion of 2 milliequivalents of Na+per kilogram during 0-4 hr in female rats (Highest dose tested was 100 mg/kg); assay type: functional
Method in brief: (§2)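 Female Sprague-Dawley rats, 175-225 g, on sucrose and water for 18 h, given 5 mg DOCA sc 2 h before dosing. Compound in 0.2% methylcellulose given by gavage at 2 mL/kg, then a 30 mL/kg load of 0.34% NaCl/0.69% KCl. Individual metabolism cages, urine collected 0-4 h for Na+, K+, Cl-. Two-stage two-dose screen at 2 rats/dose, then at least four doses at 4 rats/dose. ED2 taken from regression of Na+ excretion against log dose.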

[3] = species on record: Canis familiaris; experiment: urate excreted in female dogs during 0-6 hr; assay type: ADME, organism-based, Canis lupus familiaris; settings: dog, in vivo
Method in brief: (§3)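 Conscious female dogs dosed at 3 mg/kg po, except one reference at 10 mg/kg, one dose per dog. Urine collected to 6 h and centrifuged; heparinized venous plasma taken at each collection. Na+ and urate measured by standard methods, mean ± SEM over 0-6 h. Compared with vehicle by ANOVA/Duncan's test or unpaired t test.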

[4] = urate excreted in 6 Cebus monkey''s during 0-6 hr; assay type: ADME; settings: in vivo
Method in brief: (§4)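 Male and female Cebus monkeys, 4-6 per group, fasted for 6 h after dosing, water ad libitum. 20 mg/kg in 0.2% hydroxypropylmethylcellulose at 1.0 mL/kg by nasogastric tube, then water load of 5% body weight. Urine collected in metabolism pans at 2, 6 and 24 h and assayed for uric acid. Urate in mg/kg over 0-6 h, mean ± SEM.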

[5] = test system: Mus musculus; experiment: Na+ excretion mequiv /kg in saline-loaded mice administered at a dose 10 […] perorally; assay type: ADME, organism-based; settings: in vivo, po
Method in brief: (§5)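 Saline-loaded male mice, 16-30 g. Compound po in 0.2% hydroxypropylmethylcellulose at 10 mL/kg, vehicle alone for controls, followed by 0.9% saline po at 3% of body weight. Doses were 0.3-250 mg/kg po. Five mice per metabolism cage, four cages per dose, pooled urine collected for 4 h. Na+ reported as mean ± SEM mequiv/kg; ANOVA with Duncan's test or unpaired t test against control.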

[6] = test system: Mus musculus; experiment: Na+ excretion mequiv /kg in saline-loaded mice administered at a dose 2 […] perorally; assay type: ADME, organism-based; settings: in vivo, po; method in brief: as §5
[7] = test system: Mus musculus; experiment: Na+ excretion mequiv /kg in saline-loaded mice administered at a dose 50 […] perorally; assay type: ADME, organism-based; settings: in vivo, po; method in brief: as §5
[8] = test system: Canis familiaris; experiment: ED5(natriuretic potency) is the oral dose(mg/kg) required to produce an excretion of 5 milliequivalents of Na+per kilogram during 0-6 hr in female dogs (Highest dose tested was 30 mg/kg); assay type: functional, Canis lupus familiaris
Method in brief: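 Female dogs, conscious, one oral dose per dog per experiment. Urine collected and centrifuged; venous plasma drawn at each collection time. Samples assayed for Na+, K+, Cl-, urate and glucose by standard methods. Cumulative Na+ output expressed as mequiv/kg over 6 h, at least two dogs/dose. ED5 read from regression of Na+ excretion against log dose.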

[9] = test system: Canis familiaris; experiment: Na+ excretion mequiv /kg in conscious female dogs administered perorally during 0-6 hr; assay type: ADME, organism-based, Canis lupus familiaris; settings: dog, in vivo, po; method in brief: as §3
[10] = test system: Mus musculus; experiment: ED6 (natriuretic potency) is the oral dose(mg/kg) required to produce an excretion of 6 milliequivalents of Na+per kilogram during 0-4 hr in male mice (Highest dose tested was 50 mg/kg); Inactive; assay type: functional, organism-based; set-up: dose 50 mg/kg; method in brief: as §1
[11] = test system: Rattus norvegicus; experiment: ED2(natriuretic potency) is the oral dose(mg/kg) required to produce an excretion of 2 milliequivalents of Na+per kilogram during 0-4 hr in female rats (Highest dose tested was 100 mg/kg); Inactive; assay type: functional, organism-based; set-up: dose 100 mg/kg; method in brief: as §2
[12] = test system: Canis familiaris; experiment: Na+ excretion mequiv /kg in 6 conscious female dogs administered perorally during 0-6 hr; assay type: ADME, organism-based, Canis lupus familiaris; settings: dog, in vivo, po; method in brief: as §3
[13] = urate excreted in 4 Cebus monkey''s during 0-6 hr; assay type: ADME; settings: in vivo; method in brief: as §4

SMILES	ED6 [1]	ED2 [2]	ED6 [10]	also measured
O=C(O)C1Cc2cc3c(-c4ccc(F)cc4)noc3c(Cl)c2O1 (configuration not stated)	66 mg/kg	7.3 mg/kg	–	–
O=C(O)C1Cc2cc3c(-c4ccccc4F)noc3c(Cl)c2O1 (stereo in doubt; 29)	–	–	–	ED6 ([1]; 50 mg/kg): 2.95 mg/kg; Excretion [3]: 1.32 mg/kg; Excretion [4]: 8.34 mg/kg; Na+ excretion [5]: 8.1 m equiv kg-1; Na+ excretion [6]: 5.5 m equiv kg-1; Na+ excretion [7]: 13.2 m equiv kg-1; ED5 ([8]; 30 mg/kg): 0.71 mg/kg; Na+ excretion [9]: 7.6 m equiv kg-1
O=C(O)C1Cc2cc3c(-c4cccc(F)c4)noc3c(Cl)c2O1 (configuration not stated)	–	63 mg/kg	inactive	–
O=C(O)C1Cc2cc3c(-c4ccccc4Cl)noc3c(Cl)c2O1 (configuration not stated)	–	22.5 mg/kg	inactive	–
O=C(O)C1Cc2cc3c(-c4ccc(O)cc4)noc3c(Cl)c2O1 (configuration not stated)	–	190 mg/kg	inactive	–
Cc1c2c(cc3c(-c4ccccc4F)noc13)CC(C(=O)O)O2 (configuration not stated)	7.25 mg/kg	>100 mg/kg	–	ED5 [8]: 0.79 mg/kg
O=C(O)C1Cc2cc3c(-c4ccccc4F)noc3c(Br)c2O1 (configuration not stated)	9.9 mg/kg	117.5 mg/kg	–	–
O=C(O)C1Cc2cc3c(-c4ccccc4)noc3c(Cl)c2O1 (configuration not stated)	55 mg/kg	27.3 mg/kg	–	ED5 [8]: 13.5 mg/kg
OCC1Cc2cc3c(-c4ccccc4F)noc3c(Cl)c2O1 (configuration not stated)	30 mg/kg	–	–	ED2 [11]: inactive; ED5 [8]: 21 mg/kg
O=C(O)C1Cc2cc3c(-c4ccccc4F)noc3c(Cl)c2O1 (stereo in doubt; 15k)	–	40 mg/kg	–	ED6 ([1]; 50 mg/kg): 4.2 mg/kg; Excretion [3]: 0.82 mg/kg; Na+ excretion [12]: 8.18 m equiv kg-1; Na+ excretion [5]: 8.2 m equiv kg-1; Na+ excretion [6]: 4.2 m equiv kg-1; Na+ excretion [7]: 11.9 m equiv kg-1; ED5 ([8]; 30 mg/kg): 0.6 mg/kg; Excretion [13]: 7.08 mg/kg
COc1c2c(cc3c(-c4ccccc4F)noc13)CC(C(=O)O)O2 (configuration not stated)	–	210 mg/kg	inactive	–
Cc1ccccc1-c1noc2c(Cl)c3c(cc12)CC(C(=O)O)O3 (configuration not stated)	8.4 mg/kg	14.3 mg/kg	–	–
N#CC1Cc2cc3c(-c4ccccc4F)noc3c(Cl)c2O1 (configuration not stated)	–	–	inactive	ED2 [11]: inactive

From ChEMBL document CHEMBL1122741, “Substituted 5,6-dihydrofuro[3,2-f]-1,2-benzisoxazole-6-carboxylic acids: high-ceiling diuretics with uricosuric activity” (J Med Chem, 1984)
